{
  "source": "ChEMBL document CHEMBL4706499",
  "about": "“PTG-0861: A novel HDAC6-selective inhibitor as a therapeutic strategy in acute myeloid leukaemia” (Eur J Med Chem, 2020)",
  "key": {"[1]": {"test": "Cytotoxicity against human MRC9 cells measured after 72 hrs by spectrophotometer method", "assay_type": "cell-based", "conditions": "MRC9, 72 h"}, "[2]": {"test": "Selectivity ratio of IC50 for full length recombinant human HDAC3 to IC50 for full length recombinant human HDAC6"}, "Histone deacetylase 6": {"target": "T1, Histone deacetylase 6 (Danio rerio, UniProt F8W4B7)", "T1 sequence (F8W4B7 whole entry)": "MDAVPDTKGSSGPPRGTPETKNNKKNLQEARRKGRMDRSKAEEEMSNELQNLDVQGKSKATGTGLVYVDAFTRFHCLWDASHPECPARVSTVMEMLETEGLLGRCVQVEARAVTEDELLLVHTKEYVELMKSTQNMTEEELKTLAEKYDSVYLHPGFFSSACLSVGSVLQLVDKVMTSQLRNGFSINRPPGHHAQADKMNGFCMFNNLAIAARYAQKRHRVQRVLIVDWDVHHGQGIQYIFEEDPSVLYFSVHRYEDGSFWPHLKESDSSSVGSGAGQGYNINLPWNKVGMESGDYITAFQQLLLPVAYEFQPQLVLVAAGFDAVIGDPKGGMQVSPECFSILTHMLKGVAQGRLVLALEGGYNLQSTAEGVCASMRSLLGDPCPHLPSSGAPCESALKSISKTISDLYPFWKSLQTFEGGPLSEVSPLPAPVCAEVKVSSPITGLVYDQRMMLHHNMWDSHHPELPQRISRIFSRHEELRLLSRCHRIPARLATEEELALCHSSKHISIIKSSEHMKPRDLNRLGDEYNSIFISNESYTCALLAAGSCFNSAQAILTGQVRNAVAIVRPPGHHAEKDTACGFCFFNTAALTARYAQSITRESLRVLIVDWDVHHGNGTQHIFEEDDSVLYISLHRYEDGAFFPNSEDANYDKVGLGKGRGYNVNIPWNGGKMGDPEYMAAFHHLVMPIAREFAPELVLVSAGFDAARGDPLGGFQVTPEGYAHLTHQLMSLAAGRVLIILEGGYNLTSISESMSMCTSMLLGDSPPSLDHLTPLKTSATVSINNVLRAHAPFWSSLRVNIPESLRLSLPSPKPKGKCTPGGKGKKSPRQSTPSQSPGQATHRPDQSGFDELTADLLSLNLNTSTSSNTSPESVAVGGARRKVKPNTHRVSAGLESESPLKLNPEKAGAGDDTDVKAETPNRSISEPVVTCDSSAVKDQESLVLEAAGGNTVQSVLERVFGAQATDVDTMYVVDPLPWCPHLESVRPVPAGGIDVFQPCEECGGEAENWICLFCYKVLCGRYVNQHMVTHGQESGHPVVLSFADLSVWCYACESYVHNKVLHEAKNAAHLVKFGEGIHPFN", "test": "Inhibition of N-terminal 6 His-SUMO tagged Zebrafish HDAC6 CD2 domain expressed in Escherichia coli BL21(DE3) RILP pretreated for 10 mins before FITC-M344 addition and measured after 10 mins by fluorescence polarization competition assay"}, "[3]": {"test": "Cytotoxicity against human MRC9 cells", "assay_type": "functional, cell-based"}, "MV4-11 [4]": {"test_system": "MV4-11", "test": "Cytotoxicity against human MV4-11 cells measured after 72 hrs by spectrophotometer method", "assay_type": "functional, cell-based", "conditions": "MV4-11, 72 h"}, "[5]": {"target": "T2, Protein deacetylase HDAC6 (Homo sapiens) (UniProt Q9UBN7)", "T2 sequence (whole entry)": "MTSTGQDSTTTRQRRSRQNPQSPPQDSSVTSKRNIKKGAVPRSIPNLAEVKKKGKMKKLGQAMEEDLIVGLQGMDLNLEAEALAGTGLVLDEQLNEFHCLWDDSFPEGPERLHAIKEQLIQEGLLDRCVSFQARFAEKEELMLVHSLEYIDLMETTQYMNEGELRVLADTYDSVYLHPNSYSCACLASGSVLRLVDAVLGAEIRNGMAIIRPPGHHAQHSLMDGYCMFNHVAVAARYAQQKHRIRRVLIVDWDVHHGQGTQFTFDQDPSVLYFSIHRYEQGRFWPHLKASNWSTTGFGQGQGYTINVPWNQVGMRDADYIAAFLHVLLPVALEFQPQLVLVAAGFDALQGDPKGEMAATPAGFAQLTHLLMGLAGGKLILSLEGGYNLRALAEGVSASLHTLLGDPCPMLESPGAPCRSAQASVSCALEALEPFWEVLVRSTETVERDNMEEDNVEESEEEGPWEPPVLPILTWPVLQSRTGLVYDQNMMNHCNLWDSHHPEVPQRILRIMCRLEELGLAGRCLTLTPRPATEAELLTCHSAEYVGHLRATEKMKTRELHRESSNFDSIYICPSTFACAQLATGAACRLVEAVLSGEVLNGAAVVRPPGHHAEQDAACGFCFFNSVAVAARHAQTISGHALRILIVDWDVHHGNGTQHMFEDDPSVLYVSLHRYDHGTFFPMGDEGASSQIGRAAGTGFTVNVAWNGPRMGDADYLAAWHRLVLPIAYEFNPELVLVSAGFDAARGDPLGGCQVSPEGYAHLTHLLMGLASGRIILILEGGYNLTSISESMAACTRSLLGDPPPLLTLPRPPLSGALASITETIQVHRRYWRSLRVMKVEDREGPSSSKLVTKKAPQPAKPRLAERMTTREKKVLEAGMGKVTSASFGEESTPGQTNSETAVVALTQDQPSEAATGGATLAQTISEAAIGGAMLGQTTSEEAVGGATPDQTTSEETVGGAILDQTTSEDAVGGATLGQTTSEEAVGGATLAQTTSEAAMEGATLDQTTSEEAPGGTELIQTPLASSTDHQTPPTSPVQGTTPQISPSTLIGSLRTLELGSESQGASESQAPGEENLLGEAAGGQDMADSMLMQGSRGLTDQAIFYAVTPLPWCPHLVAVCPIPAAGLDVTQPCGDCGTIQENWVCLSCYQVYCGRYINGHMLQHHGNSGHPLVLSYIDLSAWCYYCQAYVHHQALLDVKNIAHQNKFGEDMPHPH", "test": "Inhibition of HDAC6 in human MV4-11 cells assessed as increase in acetylation of alpha tubulin at 0.5 uM measured after 6 hrs by Western blot assay relative to histone H3 acetylation", "assay_type": "cell-based", "outline": "(§1)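 MV4-11 cells were exposed to a range of concentrations for 6 h. Protein extracts were run on SDS-PAGE and immunoblotted for acetylated α-tubulin, acetylated histone H3 and acetylated histone H4, with HSC70 as the loading reference. A representative blot of three independent experiments is shown.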"}, "[6]": {"target": "T2, Protein deacetylase HDAC6 (Homo sapiens)", "test": "Inhibition of HDAC6 in human MV4-11 cells assessed as increase in acetylation of alpha tubulin at 0.5 uM measured after 6 hrs by Western blot assay relative to histone H4 acetylation", "assay_type": "cell-based", "outline": "as §1"}, "[7]": {"target": "Class 1 histone deacetylase (Homo sapiens) (UniProt Q13547+O15379+Q92769+Q9BY41)", "sequence (O15379 whole entry, looked up)": "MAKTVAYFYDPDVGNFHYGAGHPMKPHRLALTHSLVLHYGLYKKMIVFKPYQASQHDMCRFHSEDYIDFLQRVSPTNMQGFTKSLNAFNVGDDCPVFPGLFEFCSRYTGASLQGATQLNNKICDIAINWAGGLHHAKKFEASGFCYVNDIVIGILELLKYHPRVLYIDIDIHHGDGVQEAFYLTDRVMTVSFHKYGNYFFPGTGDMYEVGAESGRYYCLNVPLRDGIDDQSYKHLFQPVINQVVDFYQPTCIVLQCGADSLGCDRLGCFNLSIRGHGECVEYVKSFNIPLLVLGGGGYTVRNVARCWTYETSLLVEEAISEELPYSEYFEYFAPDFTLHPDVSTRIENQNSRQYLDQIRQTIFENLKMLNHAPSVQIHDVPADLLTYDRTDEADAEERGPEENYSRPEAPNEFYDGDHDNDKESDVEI", "sequence (Q13547 whole entry, looked up)": "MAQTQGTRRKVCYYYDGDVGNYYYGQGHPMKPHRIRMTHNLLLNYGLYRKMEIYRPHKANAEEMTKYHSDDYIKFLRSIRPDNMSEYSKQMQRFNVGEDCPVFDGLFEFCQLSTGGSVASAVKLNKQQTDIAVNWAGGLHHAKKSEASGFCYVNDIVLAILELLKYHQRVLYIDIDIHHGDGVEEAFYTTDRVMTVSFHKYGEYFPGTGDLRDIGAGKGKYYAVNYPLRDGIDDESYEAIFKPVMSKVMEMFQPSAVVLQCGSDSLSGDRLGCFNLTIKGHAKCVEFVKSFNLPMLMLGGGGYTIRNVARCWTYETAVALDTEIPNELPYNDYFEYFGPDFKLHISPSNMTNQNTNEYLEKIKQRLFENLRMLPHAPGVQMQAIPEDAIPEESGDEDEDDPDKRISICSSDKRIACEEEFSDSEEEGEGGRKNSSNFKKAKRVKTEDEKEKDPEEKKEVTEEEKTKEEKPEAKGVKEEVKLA", "sequence (Q92769 whole entry, looked up)": "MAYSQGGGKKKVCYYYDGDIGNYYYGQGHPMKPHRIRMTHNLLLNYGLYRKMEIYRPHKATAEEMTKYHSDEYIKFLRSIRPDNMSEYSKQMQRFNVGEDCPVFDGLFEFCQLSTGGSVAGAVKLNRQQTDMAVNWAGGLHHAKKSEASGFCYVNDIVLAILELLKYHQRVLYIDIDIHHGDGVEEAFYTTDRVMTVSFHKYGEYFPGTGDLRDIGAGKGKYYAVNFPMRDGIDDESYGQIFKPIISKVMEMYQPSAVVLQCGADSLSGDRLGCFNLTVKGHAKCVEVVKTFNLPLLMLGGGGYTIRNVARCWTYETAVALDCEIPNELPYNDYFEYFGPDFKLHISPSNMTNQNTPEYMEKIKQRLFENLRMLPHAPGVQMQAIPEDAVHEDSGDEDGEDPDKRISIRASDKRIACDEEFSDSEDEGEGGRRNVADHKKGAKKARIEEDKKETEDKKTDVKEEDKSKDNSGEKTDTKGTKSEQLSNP", "sequence (Q9BY41 whole entry, looked up)": "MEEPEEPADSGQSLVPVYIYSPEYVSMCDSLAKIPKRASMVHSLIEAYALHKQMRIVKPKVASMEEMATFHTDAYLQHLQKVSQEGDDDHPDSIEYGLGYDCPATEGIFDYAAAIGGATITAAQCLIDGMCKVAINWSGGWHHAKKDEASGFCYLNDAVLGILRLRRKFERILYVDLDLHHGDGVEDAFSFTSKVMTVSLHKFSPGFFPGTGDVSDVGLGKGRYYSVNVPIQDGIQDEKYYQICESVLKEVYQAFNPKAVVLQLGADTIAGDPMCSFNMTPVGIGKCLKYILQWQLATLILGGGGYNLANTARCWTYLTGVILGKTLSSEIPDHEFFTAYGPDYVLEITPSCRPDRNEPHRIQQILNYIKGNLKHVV", "test": "Inhibition of HDAC class 1 in human MV4-11 cells assessed as upregulation of acetylation of H3 histone at 5 uM measured after 6 hrs by Western blot assay", "assay_type": "cell-based", "outline": "as §1"}, "MM1.S": {"test_system": "MM1.S", "test": "Cytotoxicity against human MM1.S cells measured after 72 hrs by spectrophotometer method", "assay_type": "functional, cell-based"}, "MV4-11 [8]": {"test_system": "MV4-11", "test": "Induction of apoptosis in human MV4-11 cells assessed as late apoptotic cells at 4 microM measured after 18 hrs by Annexin V/Propidium iodide stain based Flow cytometry assay (reference value: 4.91%)", "assay_type": "functional"}, "RPMI-8226": {"test_system": "RPMI-8226", "test": "Cytotoxicity against human RPMI-8226 cells measured after 72 hrs by spectrophotometer method", "assay_type": "functional, cell-based", "conditions": "RPMI-8226, 72 h"}, "Fibroblast [9]": {"test_system": "Fibroblast", "test": "Cytotoxicity against human fibroblasts measured after 72 hrs by spectrophotometer method", "assay_type": "cell-based"}, "HUVEC": {"test_system": "HUVEC", "test": "Cytotoxicity against human HUVEC cells measured after 72 hrs by spectrophotometer method", "assay_type": "cell-based"}, "Fibroblast [10]": {"test_system": "Fibroblast", "test": "Cytotoxicity against pooled human fibroblasts measured after 72 hrs by spectrophotometer method", "assay_type": "cell-based"}},
  "note": "Calls of active or inactive are those of the source. No cut-off for these calls is given here.",
  "data": [
    {"molecule": "CC(C)(C)c1ccc(C(=O)Nc2ccc(C(=O)NO)cc2)cc1", "values": [
      {"measurement": "IC50", "setting": "[1]", "value": "> 25000", "unit": "nM"},
      {"measurement": "Ratio IC50", "setting": "[2]", "value": 7.66},
      {"measurement": "IC50", "setting": "Histone deacetylase 6", "value": 269, "unit": "nM"},
      {"measurement": "IC50", "setting": "[3]", "value": "> 25000", "unit": "nM"}
    ]},
    {"molecule": "O=C(CCCCCCNC(=O)c1cnc(N(c2ccccc2)c2ccccc2)nc1)NO", "note": "[RICOLINOSTAT]", "values": [
      {"measurement": "IC50", "setting": "MV4-11 [4]", "value": 656, "unit": "nM"},
      {"measurement": "IC50", "setting": "[1]", "value": "> 15000", "unit": "nM"},
      {"measurement": "IC50", "setting": "Histone deacetylase 6", "value": 90, "unit": "nM"}
    ]},
    {"molecule": "O=C(CCCCCCNC(=O)c1cnc(N(c2ccccc2)c2ccccc2Cl)nc1)NO", "note": "[CITARINOSTAT]", "values": [
      {"measurement": "IC50", "setting": "MV4-11 [4]", "value": 1240, "unit": "nM"},
      {"measurement": "IC50", "setting": "[1]", "value": "> 25000", "unit": "nM"},
      {"measurement": "IC50", "setting": "Histone deacetylase 6", "value": 154, "unit": "nM"},
      {"measurement": "Activity", "setting": "[5]", "value": "Active"},
      {"measurement": "Activity", "setting": "[6]", "value": "Active"},
      {"measurement": "inhibition", "setting": "[7]", "value": "Active"},
      {"measurement": "IC50", "setting": "MM1.S", "value": 1520, "unit": "nM"},
      {"measurement": "Activity", "setting": "MV4-11 [8]", "value": 17, "unit": "%"},
      {"measurement": "IC50", "setting": "RPMI-8226", "value": 3160, "unit": "nM"},
      {"measurement": "IC50", "setting": "Fibroblast [9]", "value": 5700, "unit": "nM"},
      {"measurement": "IC50", "setting": "HUVEC", "value": 4900, "unit": "nM"},
      {"measurement": "IC50", "setting": "Fibroblast [10]", "value": 7400, "unit": "nM"}
    ]}
  ]
}
